SMILES strings stand for the structures. ≈ marks a conversion by molar mass, not a printed value.

Data set [1] addresses T1, GABA-A receptor; alpha-1/beta-2/gamma-2 (Homo sapiens, UniProt P14867+P18507+P47870).
T1 sequence (P14867 whole entry): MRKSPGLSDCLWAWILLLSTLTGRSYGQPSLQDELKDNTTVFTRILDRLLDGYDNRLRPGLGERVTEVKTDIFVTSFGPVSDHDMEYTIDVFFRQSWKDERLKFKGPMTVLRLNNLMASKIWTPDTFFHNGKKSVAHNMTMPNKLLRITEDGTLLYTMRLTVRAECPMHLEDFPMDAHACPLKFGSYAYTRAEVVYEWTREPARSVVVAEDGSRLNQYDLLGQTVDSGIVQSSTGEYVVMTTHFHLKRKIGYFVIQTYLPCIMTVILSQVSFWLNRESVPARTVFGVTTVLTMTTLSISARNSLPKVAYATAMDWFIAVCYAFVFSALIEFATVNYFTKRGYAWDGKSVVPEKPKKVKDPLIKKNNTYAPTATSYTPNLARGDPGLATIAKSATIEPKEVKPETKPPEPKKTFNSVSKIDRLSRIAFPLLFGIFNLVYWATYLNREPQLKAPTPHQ
T1 sequence (P47870 whole entry): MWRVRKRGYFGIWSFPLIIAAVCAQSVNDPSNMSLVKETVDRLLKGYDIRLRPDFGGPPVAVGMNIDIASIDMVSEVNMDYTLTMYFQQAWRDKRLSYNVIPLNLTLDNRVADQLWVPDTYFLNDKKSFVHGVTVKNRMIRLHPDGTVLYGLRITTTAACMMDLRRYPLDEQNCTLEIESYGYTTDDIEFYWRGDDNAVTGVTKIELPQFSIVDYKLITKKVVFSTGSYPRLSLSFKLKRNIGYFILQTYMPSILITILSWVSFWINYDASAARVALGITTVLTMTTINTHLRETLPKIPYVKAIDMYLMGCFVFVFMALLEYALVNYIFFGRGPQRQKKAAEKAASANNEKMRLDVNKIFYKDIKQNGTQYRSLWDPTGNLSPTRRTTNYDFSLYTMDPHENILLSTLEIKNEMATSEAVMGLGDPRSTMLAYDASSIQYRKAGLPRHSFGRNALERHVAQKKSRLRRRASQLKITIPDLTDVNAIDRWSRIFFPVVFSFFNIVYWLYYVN
T1 sequence (P18507 whole entry): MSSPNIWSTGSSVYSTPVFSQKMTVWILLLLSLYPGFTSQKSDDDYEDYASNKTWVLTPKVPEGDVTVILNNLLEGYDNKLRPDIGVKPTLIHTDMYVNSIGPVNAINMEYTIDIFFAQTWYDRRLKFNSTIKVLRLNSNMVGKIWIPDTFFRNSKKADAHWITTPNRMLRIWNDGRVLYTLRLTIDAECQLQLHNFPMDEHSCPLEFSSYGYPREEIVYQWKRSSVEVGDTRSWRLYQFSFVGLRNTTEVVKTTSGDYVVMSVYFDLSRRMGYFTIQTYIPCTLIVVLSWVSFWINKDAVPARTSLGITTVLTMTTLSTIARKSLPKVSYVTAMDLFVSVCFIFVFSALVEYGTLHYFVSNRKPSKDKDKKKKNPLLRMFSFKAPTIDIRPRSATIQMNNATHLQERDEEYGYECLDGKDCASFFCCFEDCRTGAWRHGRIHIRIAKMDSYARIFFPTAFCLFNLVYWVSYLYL
In words: Positive allosteric modulation of human GABAA alpha1beta2gamma2 receptor expressed in Xenopus laevis oocytes by two-microelectrode voltage-clamp assay. The format is cell-based, Oocyte. The method, boiled down:
(§1)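 PAM activity measured as EC50 in Xenopus oocytes expressing α1β2γ2L or α2β1γ2L GABAA receptors.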

The target in data set [2] is T2, Gamma-aminobutyric acid receptor subunit alpha-2/beta-1/gamma-2 (Homo sapiens, UniProt P18505+P18507+P47869).
T2 sequence (P18507 whole entry): T1 sequence (P18507 whole entry)
T2 sequence (P18505 whole entry): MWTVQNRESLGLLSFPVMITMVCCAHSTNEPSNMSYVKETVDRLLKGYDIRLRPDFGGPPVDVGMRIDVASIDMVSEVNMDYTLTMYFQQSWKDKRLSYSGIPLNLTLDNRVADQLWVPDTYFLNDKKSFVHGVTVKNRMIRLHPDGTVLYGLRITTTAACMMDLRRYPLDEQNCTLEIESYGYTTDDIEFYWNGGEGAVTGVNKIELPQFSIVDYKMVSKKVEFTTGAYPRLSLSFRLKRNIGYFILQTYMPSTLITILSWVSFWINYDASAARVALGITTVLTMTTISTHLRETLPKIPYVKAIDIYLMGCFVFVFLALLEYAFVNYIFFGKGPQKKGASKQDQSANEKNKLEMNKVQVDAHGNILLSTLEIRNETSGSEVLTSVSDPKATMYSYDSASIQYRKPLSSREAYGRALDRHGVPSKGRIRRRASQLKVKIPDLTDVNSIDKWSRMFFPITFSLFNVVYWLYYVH
T2 sequence (P47869 whole entry): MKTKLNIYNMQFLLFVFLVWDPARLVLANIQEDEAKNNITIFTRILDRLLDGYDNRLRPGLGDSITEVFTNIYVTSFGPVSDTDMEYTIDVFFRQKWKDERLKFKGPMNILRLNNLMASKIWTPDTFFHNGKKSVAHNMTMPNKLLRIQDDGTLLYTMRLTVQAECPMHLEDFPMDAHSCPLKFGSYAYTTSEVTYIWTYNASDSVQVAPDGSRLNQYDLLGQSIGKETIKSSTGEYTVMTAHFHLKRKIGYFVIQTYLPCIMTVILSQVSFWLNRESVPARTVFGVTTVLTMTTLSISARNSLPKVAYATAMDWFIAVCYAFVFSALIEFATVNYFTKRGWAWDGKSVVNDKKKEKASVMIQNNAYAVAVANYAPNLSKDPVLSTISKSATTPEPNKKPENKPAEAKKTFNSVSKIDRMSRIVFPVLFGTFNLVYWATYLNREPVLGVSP
In words: Positive allosteric modulation of human GABAA alpha2beta1gamma2 receptor expressed in Xenopus laevis oocytes by two-microelectrode voltage-clamp assay. The data set is classed as cell-based, Oocyte. The method, boiled down: as §1

A short description of data set [3]: Solubility of the compound in 45% HPbetaCD. The format is physicochemical.
The nature of data set [4]: Oral availability in rat 3 mg/kg, po. The data set is classed as ADME, organism-based. As to conditions: in vivo. The essentials:
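Rat oral bioavailability from dosing at 3 mg/kg p.o. and 1 mg/kg i.v.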

The species entered for data set [5] is Mus musculus. In words: Anxiolytic activity in mouse assessed as increase in time spent in open arm by elevated plus maze test. The data set is classed as functional. Particulars: read-out: MED. The method, boiled down: (§2)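 Mice were dosed orally. Anxiolytic activity was tested in the elevated plus maze and reported as minimum effective dose. Anticonvulsant activity was tested against pentylenetetrazole-induced seizures and reported as ED50. Therapeutic indices were given for the anxiolytic and anticonvulsant read-outs against a preliminary mouse safety measure.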

Data set [6] deals with Mus musculus. In words: Anticonvulsant activity in PTZ induced mouse administered orally. The format is functional. Particulars: route po. The essentials:
as §2

Data set [7] in a line: Therapeutic index, ratio of AD50 for mouse to MED for anxiolytic activity in mouse assessed as increase in time spent in open arm by elevated plus maze test. Particulars: read-out: TI. The format is toxicity. The essentials:
as §2

Data set [8] is described as follows: Therapeutic index, ratio of AD50 for mouse to ED50 for anticonvulsant activity in PTZ induced mouse administered orally. The data set is classed as toxicity. Particulars: in vivo, route po, read-out: TI. The method, boiled down:
as §2

The species entered for data set [9] is Mus musculus. In words: Anticonvulsant activity in 6-Hz induced seizure mouse model assessed as protection against 6-Hz induced seizure. The data set is classed as functional. The essentials: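 Tonic currents recorded from voltage-clamped ([…]) dentate gyrus granule cells of wild-type female mice. Value is fold potentiation of the mean normalized tonic response to 1 µM GABA, from four to eight cells per steroid and concentration. Anticonvulsant ED50 determined in the mouse 6-Hz psychomotor seizure model.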

Data set [10] has as its target GABA-A receptor; anion channel (Homo sapiens) (UniProt P14867+P47870+P18507+P28472+P48169+Q99928+Q9UN88+P34903+O00591+O14764+Q8N1C3+P18505+P78334+P47869+P31644+Q16445). In words: Potentiation of NAS mediated GABA (unknown origin) tonic effect assessed as fold potentiation. The data set is classed as protein-complex assay. Particulars: filed as activator.
Another data set concerns Rattus norvegicus. In words: Neuroprotective activity against transient middle cerebral artery occlusion induced cerebral infraction Sprague-Dawley rat model assessed as decrease in cerebral infraction volume at 12 mg/kg, ip and measured after 7 days by TTC staining based assay. The arrangement: scale not given: the % may be the effect or the level left. The data set is classed as functional. As to conditions: time 7 day.

Data set [11] is described as follows: Inhibition of NMDA current in Sprague-Dawley rat Cortical neuron. The data set is classed as functional, cell-based. As to conditions: cortical neurone.
Data set [12] is described as follows: Inhibition of NMDA induced calcium increase in Sprague-Dawley rat Cortical neuron. The format is functional, cell-based, Cortical neurone.
Data set [13] in a line: Brain concentration in mouse at 10 mg/kg po measured after 30 mins. The format is ADME, organism-based. Particulars: read-out: Ct. The essentials: (§3)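 Mice were given oral doses of 3, 10 or 30 mg/kg, with a vehicle group. Pentylenetetrazole was used to induce seizures. Percentages of animals with clonic seizure, tonic seizure and death were recorded. Plasma (ng/mL) and brain (ng/g) concentrations were measured in samples collected 30 min after administration.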

Data set [14] is described as follows: Brain concentration in mouse at 30 mg/kg po measured after 30 mins. The format is ADME, organism-based. As to conditions: read-out: Ct. The method, boiled down:
as §3

Data set [15] is described as follows: Plasma concentration in mouse at 30 mg/kg, po measured after 30 mins. The format is ADME, organism-based. The essentials: as §3
Data set [16] in a line: Brain concentration in mouse at 3 mg/kg po measured after 30 mins. The data set is classed as ADME, organism-based. Particulars: read-out: Ct. The essentials:
as §3

Data set [17] can be described thus: Plasma concentration in mouse at 3 mg/kg, po measured after 30 mins. The data set is classed as ADME, organism-based. The method, boiled down:
as §3

The nature of data set [18]: Plasma concentration in mouse at 10 mg/kg, po measured after 30 mins. The format is ADME, organism-based. The method, boiled down: as §3
The subject of data set [19] is Mus musculus. In words: Anticonvulsant activity in PTZ induced mouse assessed as reduction in clonic seizure at 10 mg/kg,po (reference value: 100%). The format is functional. Set-up: scale not given: the % may be the effect or the level left. The essentials: as §3
The subject of data set [20] is Mus musculus. In words: Anticonvulsant activity in PTZ induced mouse assessed as animal death at 3 mg/kg,po (reference value: 80%). The format is functional. The method, boiled down: as §3
Data set [21] relates to Mus musculus. In words: Anticonvulsant activity in PTZ induced mouse assessed as reduction in tonic seizure at 3 mg/kg,po (reference value: 80%). The format is functional. The arrangement: scale not given: the % may be the effect or the level left. The method, boiled down:
as §3

The test system of data set [22] is Mus musculus. In words: Anticonvulsant activity in PTZ induced mouse assessed as reduction in clonic seizure at 3 mg/kg,po (reference value: 100%). The data set is classed as functional. Set-up: scale not given: the % may be the effect or the level left. The essentials:
as §3

Broadly, the EC50 is the concentration needed to bring the measured effect to its halfway point. Broadly, the solubility is the concentration that dissolves in the medium under given conditions. The bioavailability is the share of a dose that reaches the circulation, judged against a reference dose that is usually intravenous. As a reminder, the ED50 is the midpoint of the dose-response relation. As to `C[C@@]1(O)CC[C@@]2(C)[C@@H](CC[C@@H]3[C@@H]2CC[C@]2(C)[C@@H](c4cc(CO)on4)CC[C@@H]32)C1`, the figures for the EC50 in [1] and in [2] were 1200 nM and 200 nM, respectively. For the same compound, the solubility in data set [3] stood at 52 mM (≈ 20.2 mg/mL). This compound also came in with a bioavailability in data set [4] of 77%. In the data set filed under Mus musculus [5], the minimal effective dose was no more than 0.3 mg/kg. In addition, the ED50 in the data set on Mus musculus [6] was 6 mg/kg. Moreover, the results for the selectivity ratio in data set [7] and in data set [8] were no less than 127 and 6, respectively.

With `CC(=O)[C@H]1CC[C@H]2[C@@H]3CC[C@H]4C[C@](C)(O)CC[C@]4(C)[C@H]3CC[C@]12C` [GANAXOLONE], the ED50 in the data set listed under Mus musculus [9] worked out at 1.5 mg/kg; in the data set with Mus musculus [6], 23 mg/kg. Besides, the fold change (FC) in data set [10] was 3.47. For the same compound, the EC50 came to 200 nM in data set [1] and 100 nM in data set [2]. This compound yielded a solubility in data set [3] of 20 mM (≈ 6.65 mg/mL). Further, the minimal effective dose in the data set filed under Mus musculus [5] worked out at 20 mg/kg. Also, the results for the selectivity ratio in data set [7] and in data set [8] were 3.3 and 3, respectively.

What is called IC50 is the concentration that inhibits the measured activity by half. On to `C=C(C)CC[C@@H](C)[C@H]1CC[C@H]2[C@@H]3C[C@@H](O)[C@@]4(O)C[C@H](O)CC[C@]4(CO)[C@H]3CC[C@]12C`, for which the Activity in the data set on Rattus norvegicus is listed as 30%. Also, the IC50 in data set [11] is 10300 nM; in data set [12] (Rattus norvegicus, Sprague-Dawley, Cortical neurone) it was 7800 nM; in [12] (cortical neurone) it was 10300 nM.

`C[C@@]1(O)CC[C@H]2[C@H](CC[C@@H]3[C@@H]2CC[C@]2(C)[C@@H](C(=O)Cn4nccn4)CC[C@@H]32)C1`: the concentration at 0.5 h in [13] is 773 ng/g; in data set [14] it was 1960 ng/g; in data set [15] it was 1690 ng/mL; in [16], 87 ng/g; in data set [17], 87 ng/mL; in data set [18], 703 ng/mL. In addition, the Activity in the data set on Mus musculus [19] came out at 20%; in the data set on Mus musculus [20] it was 30%; with Mus musculus [21] it was 40%; in the data set on Mus musculus [22] it was 90%.

Source of the values: ChEMBL document CHEMBL5260830, “Breakthroughs in neuroactive steroid drug discovery” (Bioorg Med Chem Lett, 2018).
